# An excerpt weighted towards active compounds, which were near 3.1% of everything screened.
# rRNA inh HTS = reduced GFP signal of wild-type E. coli, primary screen, bacterial rRNA inhibitor project, GFP/RFP fluorescence, OD600, single point | E. coli WT GFP vs humanized-ribosome RFP mutants, 24 h; active compounds read low; DMSO median 0, no signal -100 | GFP signal change (wild-type ribosome), % (no concentration beside the values) | actives 1.6% (n = 350,000);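 active = significant combined selectivity score with lowered wild-type GFP, culture density cut under 30%, mutant RFP and density less affected; inactive = any of these conditions unmet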
# CFTR F508del cor = F508del CFTR correction, initial screen, CFBE line, single point. CFBE cells, YFP halide quenching; stimulated with forskolin plus potentiator P3; % fluorescence drop versus neutral controls. activity (quench increase), % at 7.58 µM. actives 0.36% (n = 350,000);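 active = mean added fluorescence quench of at least 8% versus neutral control, with both replicates also reaching 8%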;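 also: cells transiently co-express mutant CFTR-F508del with the halide-sensitive YFP; corrector assay measuring rescue of mutant channel to the surface after 24 h compound exposure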
# miR122 inh = miR-122 Renilla sensor signal increase in Huh7, primary screen, miR-122 inhibitor project, cell-based, single point, plate reader. Huh7 miR-122 Renilla luciferase sensor, 48 h; neutral wells = 0, positive control = 100. AID 602342, 2012. actives 0.3% (n = 340,000). activation (reporter increase), % at 12.5 µM;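 active = mean replicate activation score at least 90 and every replicate individually at or above 90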;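 also: higher luciferase means less miR-122 activity so hits act as miR-122 inhibitors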
# Cneo AK release = Cryptococcus neoformans cell lysis inducers, primary screen, AK release luminescence, single concentration | AID 651654, 2012 | C. neoformans lysis, adenylate kinase release luminescence, 4 h; normalised: neutral wells 0, clomiphene wells 100 | actives 0.2% (n = 360,000) | lysis activity, % at 15 µM;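 active = mean lysis activity across replicates of at least 80%, whatever share of replicates individually reach that level; inactive = mean lysis activity below 80%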
#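 Test system: log-phase Cryptococcus neoformans yeast cells. Input: 5 × 10^6 yeast cells/mL. Medium: fresh YPD growth medium. Doses: single dose. Incubation: static 4 h at 37 °C with compound, 1 h detection. Measured by: luminescent adenylate kinase detection reagent. Read-out: signal increase indicating cell lysis. Benchmarks: Clomiphene.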
# GSIS activator = GLuc luminescence reporter in INS-1E cells, primary screen for activators of glucose-dependent secretion of insulin; activation, % at 16.6 µM; INS-1E GLuc reporter insulin secretion, 2-3 h; actives 0.61% (n = 370,000);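 active = lowest replicate activation of at least 40%, so every replicate reaches that level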;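 also: 0% = median of neutral control wells and 100% = median of IBMX positive control wells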
# Env fusion inh = inhibitors of HIV-1 Env-driven cell-cell fusion, primary screen, HeLa-JRFL effector, CEM21 target cells, luciferase | actives 1.1% (n = 360,000) | inhibition, % at 12.3 µM;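 active = mean replicate inhibition score of at least 50 and every replicate individually at or above 50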;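 also: 0% = plate neutral controls and 100% = maraviroc near 300 nM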
# * marks the source's active call; other numbers are inactive results; ? = inconclusive; . = no result shown; [ ] = dose if it differs, or a comment.
SMILES,rRNA inh HTS,CFTR F508del cor,miR122 inh,Cneo AK release,GSIS activator,Env fusion inh
CCOC(=O)c1c(CN2CCOCC2)n(-c2ccccc2)c2cc(Br)c(O)c(CN(C)C)c12,.,.,.,-4,.,.
CS(=O)(=O)c1ccc2nc(NC(=O)Nc3ccc(Cl)c(Cl)c3)sc2c1,.,.,.,.,260*,27
C[C@H](CO)N1C[C@H](C)[C@H](CN(C)Cc2ccc(C(=O)O)cc2)Oc2c(NS(=O)(=O)c3cn(C)cn3)cccc2C1=O,2,-1,2[16.7 µM],-1,14,-3[16.7 µM]
C[C@@H]1CN([C@H](C)CO)C(=O)c2cc(NS(=O)(=O)c3ccc(Cl)cc3)ccc2O[C@@H]1CN(C)Cc1ccc(C(=O)O)cc1,-1,1,3[16.7 µM],0,17,.
CC1CC(C)C[N+](=C2C=C(N3CCCC3)CC(C)(C)C2)C1 (centres undefined),-50,4,.,.,-58,46
C[C@@H]1CN([C@H](C)CO)C(=O)c2cc(-c3ccc(F)cc3)cnc2O[C@H]1CN(C)C(=O)Cc1ccccn1,2,0,-1[16.7 µM],5,9,16[16.7 µM]
COc1cc(OC)cc(C(=O)NC(=S)N2CCCCCC2)c1,-31*,-1,.,.,-10,-24
CCCNC(=O)Nc1ccc2c(c1)OC[C@H](C)N(C(=O)C1CCOCC1)C[C@H](C)[C@H](OC)CN(C)C2=O,2,3,.,0,13,-1[16.7 µM]
CCOc1cc(C(=O)N(C)CC(=O)Nc2cccc3ccccc23)ccc1OC,6,-4,.,.,57*,.
CCCCCCN1C[C@H](n2cc(COC(=O)c3ccccc3)nn2)[C@@H](O)C[C@@H]1c1ccccc1,7,-1,0,0,1,-3
C[C@H]1CCCCO[C@H](CN(C)C(=O)Nc2cccc3ccccc23)[C@@H](C)CN([C@@H](C)CO)C(=O)c2cc(NS(=O)(=O)c3ccccc3)ccc2O1,-3,-5,4[16.7 µM],-4,-2,27[16.7 µM]
Oc1ccc(/C=N/Nc2ccc3ccccc3c2)c(O)c1,-32*,-1,2,1,0,-9
c1ccc2c(C3=NNC(=NC4CCCCC4)SC3)c[nH]c2c1,-34*,.,.,.,-11,10
O=C1N[C@H](Cc2ccccc2)COCc2cn(nn2)CC[C@@H]1Cc1ccc(Cl)cc1,-2,.,.,.,3,.
CC(C)C[C@@]12C(=O)N(c3cccc(Br)c3)C(=O)N1[C@H](c1ccc(F)cc1)[C@@H]1C(=O)N(C3CCCCC3)C(=O)[C@@H]12,0,5,.,1,.,104*
CC1CCC(C(C)C)C(OC(=O)C[n+]2cc(-c3ccc(Cl)cc3)n3c2CCCCC3)C1 (centres undefined),-59,.,-1,.,111*,60*
NC(Cc1ccc(C(F)(F)F)cc1)c1csc(NC(=O)Nc2ccccc2Cc2ccccc2)n1 (centres undefined),5,4,.,4,10,82*
C[C@H](CO)N1C[C@H](C)[C@@H](CN(C)C(=O)Nc2ccc(F)cc2)Oc2c(NS(=O)(=O)c3ccc(F)cc3)cccc2C1=O,3,-2,28[16.7 µM],-2,-4,-15[16.7 µM]
CN(c1ccc(C(=O)N2CCN(Cc3ccc4c(c3)OCO4)CC2)cc1)S(=O)(=O)c1ccccc1,.,.,-1,-3,-27,?
C[C@H](CO)N1C[C@H](C)[C@@H](CN(C)Cc2ccc(Cl)c(Cl)c2)Oc2c(NC(=O)c3cnccn3)cccc2C1=O,-9,3,71[16.7 µM],-1,-40,15[16.7 µM]
CCOc1ccc(Cl)cc1CSc1ncn[nH]1,-22*,.,8,14,13,2

# Screens as filed in PubChem.
